Assay [1] concerns the target T1, Phosphodiesterase 4 (Homo sapiens) (UniProt P27815+Q08499+Q07343+Q08493). Briefly: Inhibition of PDE4 in human U937 cells assessed as inhibition of cAMP hydrolysis at 2 uM by SPA. The format is cell-based. To be noted: U-937. In outline: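 PDE, mostly type IV by isoform-inhibitor sensitivity, was semipurified from U937 cells. cAMP hydrolysis was measured by scintillation proximity assay across graded compound concentrations. Rates were expressed as percent of flavonoid-free control, and the concentration giving 50% inhibition was reported.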

The test system of assay [2] is Monocyte. Briefly: Inhibition of IL10 expression in LPS-stimulated human monocytes treated 30 mins before LPS challenge measured after 14 hrs by ELISA. It is filed as functional, cell-based. A digest of the protocol: (§1)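 Human PBMC at 4 × 10^6/mL in DMEM with 30% FCS, glutamine and pen/strep were allowed to adhere for 2 h at 37 °C and 5% CO2. Nonadherent lymphocytes were washed off. Adherent monocytes were preincubated 30 min with graded compound concentrations, then stimulated with LPS. After 14 h, supernatants were assayed by ELISA. Values are percent of compound-free cultures, as means ± SE from three donors.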
For orientation: In an ELISA, binding on a coated surface is turned into a signal by an enzyme label.

Assay [3] deals with Monocyte. The experiment in a line: Inhibition of IL1-beta mRNA expression in LPS-stimulated human monocytes treated 30 mins before LPS challenge measured after 90 mins by RT-PCR. It is filed as functional, cell-based. In outline: (§2)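 Elutriated monocytes at 5 × 10^6/mL in complete medium were preincubated 30 min at 37 °C with graded compound concentrations. They were then stimulated with 20 ng/mL LPS for 90 min. Total RNA was isolated with RNAzol. TNFα and IL-1β mRNA were measured by RT-PCR with [α-32P]dCTP, relative to GAPDH.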

For assay [4], the system named is Monocyte. Briefly: Inhibition of MIP1alpha expression in LPS-stimulated human monocytes treated 30 mins before LPS challenge measured after 14 hrs by ELISA. The format is functional, cell-based. In outline: as §1
The target of assay [5] is T1, Phosphodiesterase 4 (Homo sapiens). Briefly: Inhibition of PDE4 in human monocytes assessed as elevation of cytosolic cAMP level at 100 uM treated for 30 mins assessed per 10^7 cells by EIA. It is filed as cell-based. In outline:
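Elutriated human monocytes at 5 × 10^6/mL in complete medium (30% FCS) were precultured 2 h at 37 °C and 5% CO2. They were then exposed for 30 min to 100 µM flavone or 200 µM IBMX. Cells were lysed in cold 10 mM HEPES pH 7.6 with 1% NP40. cAMP was isolated on SAX columns, eluted with methanol/0.01 M HCl, dried, and quantified by EIA as pmol/10^7 cells.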

Assay [6] has as its system Monocyte. The experiment in a line: Increase in IL6 expression in LPS-stimulated human monocytes at 100 uM treated 30 mins before LPS challenge measured after 14 hrs by ELISA. It is filed as functional. A digest of the protocol:
(§3)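 Monocyte cultures were held 14 h in medium alone, with 20 ng/mL LPS alone, or with LPS plus 100 µM compound. IBMX served as reference. TNFα, IL-6, IL-8, IL-10 and MIP-1α were measured in supernatants by ELISA, and IL-1β in cell lysates made with 1% NP40 in PBS. Significance versus LPS alone was set at p < 0.05.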

The subject of assay [7] is Monocyte. Briefly: Inhibition of IL8 expression in LPS-stimulated human monocytes at 100 uM treated 30 mins before LPS challenge measured after 14 hrs by ELISA. The format is functional. A digest of the protocol: as §3
Assay [8] concerns Monocyte. The experiment in a line: Inhibition of IL6 expression in LPS-stimulated human monocytes at 100 uM treated 30 mins before LPS challenge measured after 14 hrs by ELISA. The format is functional. In outline: as §3
Assay [9] has as its system Monocyte. The experiment in a line: Inhibition of MIP1alpha expression in LPS-stimulated human monocytes at 100 uM treated 30 mins before LPS challenge measured after 14 hrs by ELISA. It is filed as functional. In outline:
as §3

In assay [10] the test system is Monocyte. Briefly: Inhibition of TNFalpha mRNA expression in LPS-stimulated human monocytes treated 30 mins before LPS challenge measured after 90 mins by RT-PCR. It is filed as functional, cell-based. In outline: as §2
The subject of assay [11] is Monocyte. The experiment in a line: Inhibition of IL10 expression in LPS-stimulated human monocytes at 100 uM treated 30 mins before LPS challenge measured after 14 hrs by ELISA. The format is functional. In outline:
as §3

Assay [12] deals with Monocyte. Briefly: Inhibition of IL1-beta expression in LPS-stimulated human monocytes at 100 uM treated 30 mins before LPS challenge measured after 14 hrs by ELISA. It is filed as functional. In outline:
as §3

For assay [13], the system named is Monocyte. The experiment in a line: Inhibition of TNFalpha expression in LPS-stimulated human monocytes at 100 uM treated 30 mins before LPS challenge measured after 14 hrs by ELISA. It is filed as functional. In outline:
as §3

For assay [14], the system named is Monocyte. Briefly: Inhibition of TNFalpha expression in LPS-stimulated human monocytes treated 30 mins before LPS challenge measured after 14 hrs by ELISA. The format is functional, cell-based. A digest of the protocol: as §1

What is called inhibition is how much of the control response was suppressed. The pIC50 is the IC50 on a negative log10 scale, so that one unit is a factor of ten. Lower therefore signals a high IC50.

Molecules are shown by their SMILES. pIC50: −log10 of the molar value. The source made the active and inactive calls. The rule behind the calls is not given here.

As to `COc1ccc(-c2oc3c(OC)c(OC)c(OC)c(OC)c3c(=O)c2OC)cc1OC` [3,5,6,7,8,3',4'-HEPTAMETHOXYFLAVONE], in [1], the inhibition is 50%. The pIC50 in [2] was 4.91; in assay [4], 5.14; in [14], 5.30. For the same compound, the result in assay [3], in [7], in [8] and in assay [12] was inactive. Further, the Activity amounted to 5.7 pmol in [5]; 30% in [6]; 307 ng/mL in assay [7] (record 2); 90 ng/mL in assay [8] (record 2); 49.2 ng/mL in [9]; 0.269 ng/mL in assay [11]. The Activity in [12] (record 2) stood at 62.9 ng/mL; in [13] it was 9.7 ng/mL. Also, the result in [10] was Active.
